{"source": "paper PMC8513424", "about": "(Laryngoscope Investigative Otolaryngology, 2021)", "key": {"[1]": {"test_system": "patients with multiple myeloma, and T‐ and B‐cell lymphomas", "details": "three times weekly for 3 weeks of a 28‐day cycle; cited from earlier work"}, "[2]": {"test_system": "patients with advanced solid tumors", "details": "cited from earlier work"}, "primary meningioma cells": {"test_system": "primary meningioma cells", "details": "read-out: IC50, primary meningioma cells; cited from earlier work"}, "[3]": {"test_system": "NF2‐deficient benign meningioma Ben‐Men‐1 cells", "details": "cited from earlier work"}, "[4]": {"test_system": "hearing of patients with NF2", "assay": "Pilot 1 audiograms", "format": "in vivo, human"}, "[5]": {"details": "day one, cited from earlier work"}, "Ben‐Men‐1 xenograft": {"test_system": "Ben‐Men‐1 xenograft", "details": "cited from earlier work"}, "[6]": {"assay": "Pilot 2 intra‐tumoral AR‐42 concentration by LC‐MS/MS", "format": "in vivo, human", "summary_of_the_method": "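The oral test compound was given at 40 mg three times weekly for 3 weeks before resection. Each VS was divided into peripheral capsule and center, and samples were frozen quickly. Drug was measured by LC-MS/MS against a standard curve of known concentrations, as the mean of three runs. Tumor:plasma ratio = capsule or center concentration ÷ pre-anesthesia plasma concentration.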"}, "[7]": {"details": "Patient # 2.7 (meningioma), 40 mg"}}, "note": "Read-outs that look alike come from different tables or passages of the source."}
{"smiles": "CC(C)[C@H](C(=O)Nc1ccc(C(=O)NO)cc1)c1ccccc1", "note": "[AR‐42]", "values": [{"measurement": "Maximum tolerated dose (MTD)", "setting": "[1]", "result": 40, "unit": "mg"}, {"measurement": "Dose‐limiting toxicities (DLTs)", "setting": "[2]; 30, 60 or 80 mg orally", "result": "grade 3 thrombocytopenia and grade 4 psychosis"}, {"measurement": "Median progression‐free survival", "setting": "[2]; NF2 and non‐NF2 meningioma subset, RECIST, 95% CI: 1.9—not reached", "result": 9.1, "unit": "months"}, {"measurement": "Most common treatment‐related adverse events", "setting": "[2]", "result": "cytopenias, fatigue, and nausea"}, {"measurement": "Recommended phase II dose", "setting": "[2]; daily, three times weekly for 3 weeks of a 28‐day cycle", "result": 60, "unit": "mg"}, {"measurement": "IC50", "setting": "primary meningioma cells", "result": 1500, "unit": "nM"}, {"measurement": "IC50", "setting": "[3]; read-out: IC50, Ben‐Men‐1 cells", "result": 1000, "unit": "nM"}, {"measurement": "IC50", "setting": "[3]; read-out: IC50 for meningiomas, previous in vitro studies", "result": "~1000", "unit": "nM"}, {"measurement": "Pure tone average (PTA) after treatment", "setting": "[4]; Patient 1.6, from 17 db at initiation", "result": 55, "unit": "db"}, {"measurement": "Measurable hearing in the contralateral ear on AR‐42", "setting": "[4]; patients 1.1, 1.4 and 1.7", "result": "remained stable"}, {"measurement": "Mean maximal plasma concentration", "setting": "[5]; 60 mg dose", "result": "1.48 (±0.38) μM"}, {"measurement": "Maximum plasma concentration", "setting": "[5]; Patient 1.7, 80 mg dose", "result": 3.25, "unit": "µM"}, {"measurement": "Meningioma tumor volumes", "setting": "Ben‐Men‐1 xenograft", "result": "markedly diminished meningioma tumor volumes"}, {"measurement": "Tumor return after treatment", "setting": "Ben‐Men‐1 xenograft; followed 6 months post‐treatment", "result": "tumors did not return"}, {"measurement": "Concentration in meningioma capsule", "setting": "[6]; 40 mg", "result": 5300, "unit": "nM"}, {"measurement": "Concentration in meningioma tumor center", "setting": "[6]; 40 mg", "result": 1800, "unit": "nM"}, {"measurement": "Concentrations of AR‐42 in VS", "setting": "[6]; 40 mg", "result": "230 to 620", "unit": "nM"}, {"measurement": "Concentration in tumors, Capsule", "setting": "[6]; Patient # 2.1 (VS), 40 mg", "result": 624.2, "unit": "nM"}, {"measurement": "Concentration in tumors, Center", "setting": "[6]; Patient # 2.1 (VS), 40 mg", "result": 577.0, "unit": "nM"}, {"measurement": "Concentration in tumors, Capsule", "setting": "[6]; Patient # 2.2 (VS), 40 mg", "result": 429.4, "unit": "nM"}, {"measurement": "Concentration in tumors, Center", "setting": "[6]; Patient # 2.2 (VS), 40 mg", "result": 586.6, "unit": "nM"}, {"measurement": "Concentration in tumors, Capsule", "setting": "[6]; Patient # 2.4 (VS), 40 mg", "result": 230.6, "unit": "nM"}, {"measurement": "Concentration in tumors, Center", "setting": "[6]; Patient # 2.4 (VS), 40 mg", "result": 289.0, "unit": "nM"}, {"measurement": "Concentration in tumors, Capsule", "setting": "[6]; Patient # 2.6 (VS), 40 mg", "result": 16.2, "unit": "nM"}, {"measurement": "Concentration in tumors, Center", "setting": "[6]; Patient # 2.6 (VS), 40 mg", "result": 7.1, "unit": "nM"}, {"measurement": "Concentration in tumors, Capsule", "setting": "[6]; [7]", "result": 5296.6, "unit": "nM"}, {"measurement": "Concentration in tumors, Center", "setting": "[6]; [7]", "result": 1766.2, "unit": "nM"}, {"measurement": "Meningioma (subject 2.7) AR‐42 level higher than the VS", "setting": "[6]; WHO grade I meningioma", "result": 10, "unit": "fold"}, {"measurement": "AR‐42 concentrations in tumors compared with plasma", "setting": "[6]; all tumors, Pilot 2, 40 mg", "result": "higher"}]}
